Legend:
[1] = target: Potassium-transporting ATPase alpha chain 1/subunit beta (Oryctolagus cuniculus); test: Inhibition of H+/K+ ATPase as reduced acid formation in rabbit gastric glands
[2] = target: Potassium-transporting ATPase (Sus scrofa, UniProt P19156); test: Inhibition of purified H+/K+ ATPase at pH 7.4 as released inorganic phosphate from ATP using hog stomach gastric membrane vesicles
How it was run: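 Gastric membrane vesicles from hog stomach were prepared by differential and zonal density gradient centrifugation. Activity was read as inorganic phosphate released from ATP at pH 7.4. Protein was measured by the Bradford method against a gammaglobulin standard.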

Sequence of Potassium-transporting ATPase (P19156 whole entry, looked up): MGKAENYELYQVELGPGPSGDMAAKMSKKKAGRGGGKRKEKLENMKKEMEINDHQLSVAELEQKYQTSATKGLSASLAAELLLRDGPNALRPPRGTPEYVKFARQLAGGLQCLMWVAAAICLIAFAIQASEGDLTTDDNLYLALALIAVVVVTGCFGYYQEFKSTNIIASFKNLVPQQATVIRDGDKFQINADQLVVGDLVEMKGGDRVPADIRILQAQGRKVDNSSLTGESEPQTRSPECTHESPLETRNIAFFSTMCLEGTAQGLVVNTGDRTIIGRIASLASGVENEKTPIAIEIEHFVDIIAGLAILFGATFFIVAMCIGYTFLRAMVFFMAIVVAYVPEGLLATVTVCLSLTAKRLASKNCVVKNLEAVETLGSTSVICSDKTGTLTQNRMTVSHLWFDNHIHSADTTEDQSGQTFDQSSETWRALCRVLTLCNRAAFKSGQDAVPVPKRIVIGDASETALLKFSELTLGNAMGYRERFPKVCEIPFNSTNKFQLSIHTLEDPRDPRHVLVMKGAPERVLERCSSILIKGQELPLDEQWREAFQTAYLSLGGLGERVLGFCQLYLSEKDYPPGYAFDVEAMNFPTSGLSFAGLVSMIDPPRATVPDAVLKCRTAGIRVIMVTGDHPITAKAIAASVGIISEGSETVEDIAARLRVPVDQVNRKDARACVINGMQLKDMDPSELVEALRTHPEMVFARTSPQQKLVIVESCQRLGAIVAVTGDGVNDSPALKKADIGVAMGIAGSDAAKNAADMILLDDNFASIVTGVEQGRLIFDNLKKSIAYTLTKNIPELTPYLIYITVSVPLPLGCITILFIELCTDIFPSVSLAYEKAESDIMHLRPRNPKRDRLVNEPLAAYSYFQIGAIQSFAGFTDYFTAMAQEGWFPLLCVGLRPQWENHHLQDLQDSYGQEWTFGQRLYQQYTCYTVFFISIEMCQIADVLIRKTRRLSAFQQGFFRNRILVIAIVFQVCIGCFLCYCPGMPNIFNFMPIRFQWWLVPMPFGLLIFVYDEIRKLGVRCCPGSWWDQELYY

Compound | IC50 [1] [µM] | IC50 [2] [µM]
Cc1nc2c(C/C=C/c3ccccc3)cccn2c1CC#N | 442 | 206
Cc1nc2c(OCc3ccccc3)nccn2c1N | – | 178

From BindingDB's records for doi:10.1021/jm950700s (Schering-Plough Research Institute, 1997)
